Data as given in ChEMBL document CHEMBL4513216, “Probing the Open Global Health Chemical Diversity Library for Multistage-Active Starting Points for Next-Generation Antimalarials” (ACS Infect Dis, 2020).

Test: Toxicity liver stage against HepG2, at 10uM
Assay type: cell-based
Set-up: test concentration 10 uM, cell line HepG2-A16-CD81EGFP
Details: human, HepG2-A16-CD81EGFP cells; read-out: INHIBITION
Procedure, shortened: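 Uninfected HepG2-A16-CD81EGFP cells, 3 × 10^3 per well, 1536-well, plated on prespotted compound at 10 μM final, parasite-free screening media added to match infected plates; puromycin 10 μM positive, DMSO 0.5% negative; run in parallel with 48 h PbLuc assay at 37 °C, 5% CO2; viability by CellTiter-Glo luminescence, normalized to controls.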

| SMILES | cytotoxicity at 10 µM |
| --- | --- |
| Cc1ccc2c(c1)c(C)cc(=O)n2CC(=O)O | 3.1% |
| COc1ncccc1C(=O)N1CC(c2nc(-c3cccs3)no2)C1 | -21.5% |
| COc1ccc(N2CCCC3(C2)CN(c2nncs2)CCO3)cc1 (stereo unspecified) | 4.17% |
| COc1ccc(CNCCn2c(C)nc3ccccc32)cc1O | -3.51% |
| COc1cc(CNc2cc(N3CCCC3CO)ncn2)ccn1 (stereo unspecified) | -28.5% |
| O=C1C(Sc2nc(=O)ccn2C2CC2)CCN1c1ccccc1F (stereo unspecified) | 1.73% |
| CC(C)N(Cc1nc(-c2cccs2)no1)CC1CCC(=O)N1 (stereo unspecified) | -0.475% |
| Cn1cc(CNCCc2cccnc2)c(-c2cccnc2)n1 | 9.37% |
| O=C(C1CCCC1)N1C[C@H]2CNC[C@H]2C1 | 1.47% |
| Cn1ccc(CN2CCC(NC(=O)Cc3ccccc3)CC2)cc1=O | -9.75% |
| CCCn1ncc(CN(CCN(C)C)Cc2ccsc2)c1C | 12.2% |
| Cn1ccnc1CN1CCCN(C(=O)c2ccc3ccccc3c2)CC1 | -8.66% |
| Cc1nnc(-c2cccc(N3CCC(NC(C)CC(C)C)CC3)c2)s1 (stereo unspecified) | 0.363% |
| CNS(=O)(=O)Cc1cccc(CNCc2ccsc2)c1 | 11.7% |
| O=C(CSc1ccncc1)N1CCC2(CC1)c1ccccc1CC2O (stereo unspecified) | -2.36% |
| CN(Cc1ccsc1)C(=O)Nc1ccc(N2CCCC2)nc1 | -10.5% |
| Cc1cc(C(=O)N2CCCC3(COCCN(c4ccccc4)C3)C2)[nH]n1 (stereo unspecified) | -1.56% |
| Cc1noc(C)c1CN(C)CC1CC(C2CCCCC2)=NO1 (stereo unspecified) | 3.72% |
| Cc1cccc(N2CCOCC3(C2)CN(c2cncnc2)C(=O)CO3)n1 (stereo unspecified) | 5.88% |

| SMILES | cytotoxicity at 10 µM |
| --- | --- |
| Cc1ccc(CN2CCC3(CCCN(Cc4ccc(F)c(F)c4)C3)C2)o1 (stereo unspecified) | 9.39% |
| Cc1ccc(CN2CCC3(CC2)CC(N2CCN(C)CC2)CO3)s1 (stereo unspecified) | -94.6% |
| CN1CCC(N(C)C(=O)c2cnc3c(cnn3C3CCCC3)c2)CC1 | -26.9% |
| O=C(O)[C@@H]1CN(C2CCCC2)C[C@H]1C1CC1 | -147% |
| N#Cc1ccc(CN2C(=O)c3ccccc3CS2(=O)=O)c(F)c1 | -0.639% |
| CC(C)n1ccnc1C1CCN(C(=O)C2COc3ccccc3O2)CC1 (stereo unspecified) | -8.28% |
| CCCc1nc(C)cc(N2CCNC(C(=O)NCc3cccnc3)C2)n1 (stereo unspecified) | -7% |
| COc1ccc2cc(C3CN(C(=O)CCNC(C)=O)CCO3)ccc2c1 (stereo unspecified) | 9.85% |
| COCC(=O)NC(C)Cc1cccc(OC)c1 (stereo unspecified) | -10.6% |
| O=c1n(CCSCc2ccccc2F)nc2ccccn12 | 0.168% |
| Cn1cccc1C(=O)NCc1cn2c(n1)CN(c1ncccn1)CC2 | -109% |
| Cc1cc(CN(C)C(C(=O)O)c2cccc(C(F)(F)F)c2)on1 (stereo unspecified) | -6.33% |
| CCc1nnc2n1CCN(C(=O)c1ccc(C(F)(F)F)nc1C)C2 | -7.28% |
| CCC(Cn1ccc2[nH]c(=O)c(C#N)cc2c1=O)OC (stereo unspecified) | 2.33% |
| Cc1ccc(C)n1-c1ccc(C(=O)NCCNc2ncccn2)cc1 | -1.25% |
| Cc1nn(C)c(C)c1CCC(=O)NCc1csc(N2CCCC2)n1 | -4.55% |
| COc1ccccc1C1=NOC(CC2(C(=O)NCCO)CCOCC2)C1 (stereo unspecified) | -26.2% |
| Cc1c(CN2CCCC2(C)C(=O)N2CCOCC2)cnn1C (stereo unspecified) | -6.29% |
| Cn1ccnc1CN1CCC2(CC1)CN(Cc1ccccc1)C(=O)CO2 | -3.99% |

| SMILES | cytotoxicity at 10 µM |
| --- | --- |
| NCCO[C@H]1C[C@@H](O)C12CCN(C1Cc3ccccc3C1)CC2 | 20.7% |
| Cc1cn2c(=O)c(-c3ccnc(N4CCC[C@@H]4CO)n3)cnc2s1 | -9.52% |
| Cc1nc(CN2CC[C@H]3[C@H]2CCN3c2nncs2)cs1 | 5.2% |
| COc1cccc(OCC2CCCN(C(C)=O)C2)c1 (stereo unspecified) | 5.85% |
| Cc1cnn(CC2CN(Cc3cccc(C(N)=O)c3)CCO2)c1 (stereo unspecified) | -1.52% |
| CC(C)Cn1c(=O)[nH]c2cn(-c3ccc(F)cc3)c(=O)n21 | 8.2% |
| O=C(Nc1ccccc1)C1CN(CC2CCOCC2)CC12CCOCC2 (stereo unspecified) | 1.65% |
| COCCNS(=O)(=O)c1ccc2c(c1)CCN(C(=O)c1cncn1C)C2 | 9.65% |
| COC(=O)[C@]12CNC[C@H]1CN(Cc1nc(C)c[nH]1)C2 | 6.01% |
| CNc1ccc(C(=O)N(C)Cc2ccc3ccccc3n2)cn1 | 1.5% |
| c1cncc(CN2CCC(c3ccc4c(c3)OCO4)CC2)c1 | -0.415% |
| O=C(CN1CCc2sccc2C1)Nc1nccs1 | 5.31% |
| CN(C)CCN(Cc1ccc(Cl)cc1)C(=O)c1ccn(C)c(=O)c1 | -5.22% |
| O=C(c1cc(COc2ccc3c(c2)OCO3)[nH]n1)N1CCOCC1 | -5.21% |
| COC(=O)CNC(=O)C1(N(C)Cc2ccccc2)Cc2ccccc2C1 | 3.82% |
| Nc1ccc(C(=O)N2C[C@H]3CC[C@@H](C2)N(Cc2ccccc2)C3)cn1 | -121% |
| CC(C)CNC(=O)COc1cccc[n+]1[O-] | -8.35% |
| CC(C)N1CCc2ncn(C)c2C1C(=O)NCCN1CCCC1 (stereo unspecified) | -0.511% |
